Experimental data from ChEMBL document CHEMBL1131289, “2-Nitrophenylcarbamoyl-(S)-prolyl-(S)-3-(2-naphthyl)alanyl-N-benzyl-N - methylamide (SDZ NKT 343), a potent human NK1 tachykinin receptor antagonist with good oral analgesic activity in chronic pain models” (J Med Chem, 1998).

Tests used:
Substance-P receptor [1] = target: Substance-P receptor (Homo sapiens, UniProt P25103); assay: In vitro binding affinity towards Tachykinin receptor 1 by measuring its ability to displace [3H]SP (0.6 nM) binding to membranes from Cos-7 cells transiently transfected with the hNK-1R; assay type: cell membranes
Chain of Substance-P receptor (Homo sapiens, UniProt P25103) (P25103 whole entry): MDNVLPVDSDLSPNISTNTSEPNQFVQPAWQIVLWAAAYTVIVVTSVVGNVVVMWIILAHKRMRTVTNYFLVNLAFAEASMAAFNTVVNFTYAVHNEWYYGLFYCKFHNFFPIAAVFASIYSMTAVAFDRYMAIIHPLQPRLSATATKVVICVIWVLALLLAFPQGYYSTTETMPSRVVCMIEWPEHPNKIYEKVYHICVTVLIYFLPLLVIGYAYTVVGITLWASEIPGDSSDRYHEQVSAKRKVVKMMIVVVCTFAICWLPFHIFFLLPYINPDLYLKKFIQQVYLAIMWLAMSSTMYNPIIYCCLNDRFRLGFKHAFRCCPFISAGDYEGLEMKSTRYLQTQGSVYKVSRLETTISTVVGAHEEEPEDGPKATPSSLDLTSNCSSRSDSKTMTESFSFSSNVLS

Substance-P receptor [2] = target: T1, Substance-P receptor (Cavia porcellus, UniProt P30547); assay: Tachykinin receptor 1 antagonistic activity as inhibition of contractions evoked by 4 nM [Sar9,Met(O2)11]-SP in guinea pig ileum; assay type: functional, tissue-based
T1 sequence (P30547 whole entry): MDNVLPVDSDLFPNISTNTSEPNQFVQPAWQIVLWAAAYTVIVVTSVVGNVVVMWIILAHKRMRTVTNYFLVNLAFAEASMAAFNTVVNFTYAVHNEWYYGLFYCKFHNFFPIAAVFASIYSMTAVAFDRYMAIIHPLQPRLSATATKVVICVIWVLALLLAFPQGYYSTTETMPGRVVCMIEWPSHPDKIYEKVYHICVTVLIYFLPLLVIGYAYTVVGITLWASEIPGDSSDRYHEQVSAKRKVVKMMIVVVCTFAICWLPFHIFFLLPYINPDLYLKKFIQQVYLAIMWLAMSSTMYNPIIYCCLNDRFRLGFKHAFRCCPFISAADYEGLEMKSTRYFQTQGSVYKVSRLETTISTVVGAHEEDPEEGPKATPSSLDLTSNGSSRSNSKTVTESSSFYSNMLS
In short: (§1)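 Guinea pig ileum contracted by [Sar9Met(O2)11]SP (4.0 nM), repeated at least five times until stable. Antagonist added 2 min before agonist; at least three concentrations, each tested three times. IC50 read from log10 concentration–response curve; mean ± SEM of three separate experiments.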

Cavia porcellus [3] = assay: The compound was evaluated for its %inhibition of hyperalgesia at 30 mg/kg po dose and 1 hr after dosing; assay type: functional
In short: (§2)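 Guinea pigs got 1% carrageenan (100 μL) intraplantar in one hind paw. Mechanical hyperalgesia was read 24 h later, before dosing. Compound was given orally at 30 mg/kg in 10% DMSO in 1% tragacanth or as a microemulsion. Readings were taken at intervals up to 6 h, and the value is percentage reversal of predose hyperalgesia.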

Cavia porcellus [4] = assay: In vivo inhibition of hyperalgesia at 30 mg/kg po dose and 3h after dosing in guinea pig; assay type: functional; in short: as §2
Cavia porcellus [5] = species: Cavia porcellus; assay: The effective dose of compound used to inhibit 30% of hyperalgesia in guinea pig; assay type: functional
In short: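 Hyperalgesia was induced in guinea pigs with intraplantar 1% carrageenan (100 μL) in one hind paw. Mechanical hyperalgesia was assessed 24 h later, then oral doses were given in 10% DMSO/1% tragacanth or a microemulsion. ED30, the dose giving 30% inhibition of hyperalgesia, was taken from dose–response data 3 h after dosing (n = 3).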

Substance-P receptor [6] = target: T1, Substance-P receptor; assay: Tested for Tachykinin receptor 1 […] activity by measuring its ability to inhibit contractions evoked by [Sar9,Met(O2)11]-SP (4 nM) in guinea pig ileum; assay type: functional, tissue-based; in short: as §1

Row | Structure (SMILES) | Ki (Substance-P receptor [1]) | also measured
1 | CN(Cc1ccccc1)C(=O)[C@H](Cc1ccccc1)NC(=O)[C@@H]1CCCN1C(=O)NCc1ccccc1Cl |  | IC50 (Substance-P receptor [1]): 590 nM
2 | CN(Cc1ccccc1)C(=O)[C@H](Cc1ccc2ccccc2c1)NC(=O)[C@@H]1CCCN1C(=O)Nc1cccnc1 | 6.7 nM | inhibition in vivo at 30 mg/kg (Cavia porcellus [3]): 14%; IC50 (Substance-P receptor [2]): 4.2 nM
3 | CN(Cc1ccccc1)C(=O)[C@H](Cc1ccc2ccccc2c1)NC(=O)[C@@H]1CCCN1C(=O)Nc1cccc(F)c1 | 0.7 nM | IC50 (Substance-P receptor [2]): 6.8 nM; inhibition in vivo at 30 mg/kg (Cavia porcellus [4]): 10%
4 | CN(Cc1ccccc1)C(=O)[C@H](Cc1c[nH]c2ccccc12)NC(=O)[C@@H]1CCCN1C(=S)NCc1ccccc1Cl | 16.7 nM | 
5 | CN(Cc1ccccc1)C(=O)[C@H](Cc1ccccc1)NC(=O)[C@@H]1CCCN1C(=S)NCc1cc(C(F)(F)F)cc(C(F)(F)F)c1 | 78.6 nM | 
6 | CNC(=O)c1ccccc1NC(=O)N1CCC[C@H]1C(=O)N[C@@H](Cc1ccc2ccccc2c1)C(=O)N(C)Cc1ccccc1 | 3.8 nM | IC50 (Substance-P receptor [2]): 3 nM
7 | CN(Cc1ccccc1)C(=O)[C@H](Cc1cccc2ccccc12)NC(=O)[C@@H]1CCCN1/C(S)=N/Cc1ccccc1Cl | 13.7 nM | 
8 | COCc1ccccc1NC(=O)N1CCC[C@H]1C(=O)N[C@@H](Cc1ccc2ccccc2c1)C(=O)N(C)Cc1ccccc1 | 1 nM | IC50 (Substance-P receptor [2]): 1.2 nM; inhibition in vivo at 30 mg/kg (Cavia porcellus [4]): 67%; ED30 (Cavia porcellus [5]): 1.2 mg/kg
9 | CN(Cc1ccccc1)C(=O)[C@H](CCc1ccccc1)NC(=O)[C@@H]1CCCN1/C(S)=N/Cc1ccccc1Cl |  | IC50 (Substance-P receptor [1]): 206 nM
10 | CN(Cc1ccccc1)C(=O)[C@H](Cc1ccccc1)NC(=O)[C@@H]1CCCN1C(=S)NCc1ccccc1Br | 29.7 nM | 
11 | CN(Cc1ccccc1)C(=O)[C@H](Cc1ccc2ccccc2c1)NC(=O)[C@@H]1CCCN1C(=O)Nc1ccc(C#N)cc1 | 1.1 nM | IC50 (Substance-P receptor [2]): 2.4 nM; inhibition in vivo at 30 mg/kg (Cavia porcellus [4]): 32%
12 | CN(Cc1ccccc1)C(=O)[C@H](Cc1ccc2ccccc2c1)NC(=O)[C@@H]1CCCN1C(=O)Nc1cccc(C#N)c1 | 4.2 nM | IC50 (Substance-P receptor [2]): 2.6 nM; inhibition in vivo at 30 mg/kg (Cavia porcellus [4]): 38%
13 | CN(Cc1ccccc1)C(=O)[C@H](Cc1ccc2ccccc2c1)NC(=O)[C@@H]1CCCN1C(=O)Nc1ccccc1C(N)=O | 0.8 nM | IC50 (Substance-P receptor [2]): 1.9 nM; inhibition in vivo at 30 mg/kg (Cavia porcellus [4]): 35%; ED30 (Cavia porcellus [5]): 15.7 mg/kg
14 | CN(Cc1ccncc1)C(=O)[C@H](Cc1ccccc1)NC(=O)[C@@H]1CCCN1C(=S)NCc1ccccc1Cl |  | IC50 (Substance-P receptor [1]): 10000 nM
15 | CN(C)C(=O)c1ccccc1NC(=O)N1CCC[C@H]1C(=O)N[C@@H](Cc1ccc2ccccc2c1)C(=O)N(C)Cc1ccccc1 | 6.1 nM | 
16 | CN(Cc1ccccc1)C(=O)[C@H](Cc1ccc(-c2ccccc2)cc1)NC(=O)[C@@H]1CCCN1/C(S)=N/Cc1ccccc1Cl | 7.2 nM | 
17 | CN(Cc1ccccc1)C(=O)[C@H](Cc1ccc2ccccc2c1)NC(=O)[C@@H]1CCCN1C(=O)Nc1ccccc1C#N | 1.1 nM | IC50 (Substance-P receptor [2]): 1 nM; inhibition in vivo at 30 mg/kg (Cavia porcellus [4]): 42%; ED30 (Cavia porcellus [5]): 2.1 mg/kg
18 | CN(CCc1ccccc1)C(=O)[C@H](Cc1ccccc1)NC(=O)[C@@H]1CCCN1C(=S)NCc1ccccc1Cl |  | IC50 (Substance-P receptor [1]): 2500 nM

Row | Structure (SMILES) | Ki (Substance-P receptor [1]) | also measured
19 | CN(Cc1ccccc1)C(=O)[C@H](Cc1ccccc1)N(C)C(=O)[C@@H]1CCCN1/C(S)=N/Cc1ccccc1Cl | 38 nM | 
20 | CN(Cc1ccccc1)C(=O)[C@H](Cc1ccc2ccccc2c1)NC(=O)[C@@H]1CCCN1C(=O)Nc1ccccc1 | 0.88 nM | IC50 (Substance-P receptor [2]): 5 nM; inhibition in vivo at 30 mg/kg (Cavia porcellus [4]): 26%
21 | CN(Cc1ccccc1)C(=O)[C@H](Cc1ccc2ccccc2c1)N(C)C(=O)[C@@H]1CCCN1C(=S)NCc1ccccc1Cl | 1.7 nM | 
22 | O=C(NCCc1c[nH]c2ccccc12)[C@H](Cc1ccccc1)NC(=O)[C@@H]1CCCN1C(=S)NCc1ccccc1Cl |  | IC50 (Substance-P receptor [1]): 3700 nM
23 | CN(Cc1ccccc1)C(=O)[C@H](Cc1ccc2ccccc2c1)NC(=O)[C@@H]1CCCN1C(=O)Nc1cccc([N+](=O)[O-])c1 | 2.3 nM | 
24 | CN(Cc1ccccc1)C(=O)[C@H](Cc1ccccc1)NC(=O)[C@@H]1CCCN1C(=S)NCc1ccccc1F |  | IC50 (Substance-P receptor [1]): 290 nM
25 | CN(Cc1cccc2ccccc12)C(=O)[C@H](Cc1ccccc1)NC(=O)[C@@H]1CCCN1C(=S)NCc1ccccc1Cl | 17.1 nM | 
26 | CN(Cc1ccccc1)C(=O)[C@H](Cc1ccc2ccccc2c1)NC(=O)[C@@H]1CCCN1C(=O)Nc1ccccc1O | 2.6 nM | 
27 | CN(Cc1ccccc1)C(=O)[C@@H](Cc1ccccc1)NC(=O)[C@H]1CCCN1/C(S)=N/c1ccccc1Br |  | IC50 (Substance-P receptor [1]): 1000 nM
28 | CN(Cc1ccccc1)C(=O)[C@@H](Cc1ccccc1)NC(=O)[C@H]1CCCN1C(=S)Nc1ccccc1Cl |  | IC50 (Substance-P receptor [1]): 3200 nM
29 | CN(Cc1ccccc1)C(=O)[C@H](Cc1ccc2ccccc2c1)NC(=O)[C@@H]1CCCN1C(=O)Nc1ccccc1N |  | IC50 (Substance-P receptor [2]): 21 nM
30 | Cc1ccccc1C/N=C(\S)N1CCC[C@H]1C(=O)N[C@@H](Cc1ccccc1)C(=O)N(C)Cc1ccccc1 |  | IC50 (Substance-P receptor [1]): 410 nM
31 | CC(=O)Nc1ccccc1NC(=O)N1CCC[C@H]1C(=O)N[C@@H](Cc1ccc2ccccc2c1)C(=O)N(C)Cc1ccccc1 |  | IC50 (Substance-P receptor [6]): 7.5 nM
32 | CN(Cc1ccccc1)C(=O)[C@H](Cc1ccccc1)NC(=O)[C@@H]1CCCN1/C(S)=N/Cc1ccccc1 | 1010 nM | 
33 | CN(Cc1ccccc1)C(=O)[C@H](Cc1ccccc1)NC(=O)[C@@H]1CCCN1/C(S)=N/Cc1ccccc1C(F)(F)F | 27.2 nM | 
34 | CN(CCc1c[nH]c2ccccc12)C(=O)[C@H](Cc1ccccc1)NC(=O)[C@@H]1CCCN1/C(S)=N/Cc1ccccc1Cl | 48 nM | 
35 | CN(Cc1ccccc1)C(=O)[C@H](Cc1ccc2ccccc2c1)NC(=O)[C@@H]1CCCN1C(=N)NCc1ccccc1Cl | 0.5 nM | 
36 | CN(C(=O)[C@H](Cc1ccccc1)NC(=O)[C@@H]1CCCN1C(=S)NCc1ccccc1Cl)c1ccccc1 |  | IC50 (Substance-P receptor [1]): 100000 nM

Continued, in another order:

Row | Ki (Substance-P receptor [1]) | Structure (SMILES) | also measured
37 | 77.6 nM | CN(Cc1ccccc1)C(=O)[C@H](Cc1ccccc1)NC(=O)[C@@H]1CCCN1/C(S)=N/Cc1ccccc1[N+](=O)[O-] | 
38 | 2.2 nM | CN(Cc1ccccc1)C(=O)[C@H](Cc1ccc2ccccc2c1)NC(=O)[C@@H]1CCCN1C(=O)Nc1ccc(F)cc1 | IC50 (Substance-P receptor [2]): 17.3 nM
39 | 18.2 nM | CN(Cc1ccccc1)C(=O)[C@H](Cc1ccc2ccccc2c1)NC(=O)[C@@H]1CCCN1C(=O)Nc1ccccc1C(F)(F)F | 
40 | 3.5 nM | CN(Cc1ccccc1)C(=O)[C@H](Cc1ccc2ccccc2c1)NC(=O)[C@@H]1CCCN1C(=O)Nc1ccccc1F | 
41 | 26.9 nM | CN(Cc1cc(C(F)(F)F)cc(C(F)(F)F)c1)C(=O)[C@H](Cc1ccccc1)NC(=O)[C@@H]1CCCN1C(=S)NCc1ccccc1Cl | 
42 | 5 nM | CN(Cc1ccccc1)C(=O)[C@H](Cc1ccc(Cl)c(Cl)c1)NC(=O)[C@@H]1CCCN1/C(S)=N/Cc1ccccc1Cl | 
43 | 4.7 nM | CN(Cc1ccccc1)C(=O)[C@H](Cc1cn(C)c2ccccc12)NC(=O)[C@@H]1CCCN1/C(S)=N/Cc1ccccc1Cl | 
44 | 80 nM | CN(Cc1ccccc1)C(=O)[C@H](Cc1ccccc1)NC(=O)[C@@H]1CCCN1C(=S)Nc1ccccc1 (single isomer, unassigned) | 
45 | 29.9 nM | CN(Cc1ccccc1)C(=O)[C@H](Cc1ccccc1)NC(=O)[C@@H]1CCCN1C(=S)NCc1ccccc1Cl | 
46 | 25.9 nM | CN(Cc1ccccc1)C(=O)[C@H](Cc1ccccc1)NC(=O)[C@@H]1CCCN1/C(S)=N/Cc1c(Cl)cccc1Cl | 
47 | 29.4 nM | CN(Cc1ccccc1)C(=O)[C@@H](NC(=O)[C@@H]1CCCN1C(=S)NCc1ccccc1Cl)C(c1ccccc1)c1ccccc1 | 
48 | 0.3 nM | COC(=O)c1ccccc1NC(=O)N1CCC[C@H]1C(=O)N[C@@H](Cc1ccc2ccccc2c1)C(=O)N(C)Cc1ccccc1 | IC50 (Substance-P receptor [2]): 6 nM
49 | 36 nM | CN(Cc1ccc2ccccc2c1)C(=O)[C@H](Cc1ccccc1)NC(=O)[C@@H]1CCCN1/C(S)=N/Cc1ccccc1Cl | 
50 | 18.5 nM | CN(Cc1ccccc1)C(=O)[C@H](Cc1ccccc1)NC(=O)[C@@H]1CCCN1C(=N)NCc1ccccc1Cl | 
51 | 2.3 nM | CN(Cc1ccccc1)C(=O)[C@H](Cc1ccc2ccccc2c1)NC(=O)[C@@H]1CCCN1C(=O)NCc1ccccc1Cl | 
52 | 5 nM | CN(Cc1ccccc1)C(=O)[C@H](Cc1ccc2ccccc2c1)NC(=O)[C@@H]1CCCN1C(=O)Nc1cccc(C(N)=O)c1 | 
53 | 1.7 nM | CN(Cc1ccccc1)C(=O)[C@H](Cc1ccc2ccccc2c1)NC(=O)[C@@H]1CCCN1C(=O)Nc1ccccc1CO | 
54 | 172 nM | CN(Cc1ccccc1)C(=O)[C@H](Cc1ccc2ccccc2c1)NC(=O)[C@@H]1CCCN1C(=O)Nc1ccccc1C(=O)O | 
